{
  "source": "ChEMBL document CHEMBL4406875",
  "about": "“Design, synthesis and biological evaluation of amino acids-oleanolic acid conjugates as influenza virus inhibitors” (Bioorg Med Chem, 2019)",
  "key": {"[1]": {"system": "Influenza B virus", "assay": "Antiviral activity against oseltamivir resistant Victoria lineage of Influenza B virus (B/Brisbane/60/2008) BX-35 infected in MDCK cells assessed as inhibition of virus-induced cytopathic effect measured after 45 hrs by CellTiter-Glo luminescence assay", "assay_type": "functional, organism-based", "details": "B/Brisbane/60/2008 BX-35, MDCK", "in_short": "(§1)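 MDCK cells (5,000/well) were seeded one day before infection. Infection medium was high-glucose DMEM with 1% FBS and trypsin (1 μg/mL). Compounds were added at various concentrations and cells infected at MOI 0.1. After 45 h, viability was read by CellTiter-Glo luminescence. IC50 was taken from dose-response curves, as the mean of duplicate samples from three independent experiments.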"}, "[2]": {"system": "Influenza B virus", "assay": "Antiviral activity against oseltamivir resistant Yamagata lineage of Influenza B virus (B/Massachusetts/2/2012) BX-51B infected in MDCK cells assessed as inhibition of virus-induced cytopathic effect measured after 45 hrs by CellTiter-Glo luminescence assay", "assay_type": "functional, organism-based", "details": "B/Massachusetts/02/2012 BX-51B", "in_short": "as §1"}},
  "note": "pIC50: −log10 of the molar value.",
  "data": [
    {"smiles": "CC1(C)CC[C@]2(C(=O)N[C@@H](CCCNC(=N)N)C(=O)O)CC[C@]3(C)C(=CC[C@@H]4[C@@]5(C)CC[C@H](O)C(C)(C)[C@@H]5CC[C@]43C)[C@@H]2C1", "values": [
      {"measurement": "pIC50", "setting": "[1]", "result": 4.21},
      {"measurement": "pIC50", "setting": "[2]", "result": 4.34}
    ]},
    {"smiles": "CCOC(=O)C1=C[C@@H](OC(CC)CC)[C@H](NC(C)=O)[C@@H](N)C1", "note": "[OSELTAMIVIR PHOSPHATE]", "values": [
      {"measurement": "pIC50", "setting": "[1]", "result": "< 4.00"},
      {"measurement": "pIC50", "setting": "[2]", "result": "< 4.00"}
    ]}
  ]
}
